Measured values as given in ChEMBL document CHEMBL1177846, “Benzylidene/2-chlorobenzylidene hydrazides: synthesis, antimicrobial activity, QSAR studies and antiviral evaluation” (Eur J Med Chem, 2010).
Activity calls are given as the source filed them. No cut-off for these calls is given here.

System: Influenza B virus
Assay: Antiviral activity against influenza B virus infected in MDCK cells assessed as inhibition of virus-induced cytopathic effect after 3 days by MTS assay
Type: functional, organism-based
Conditions: not given
Method in brief: (§1)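 Confluent cell monolayers were infected with 100 CCID50 of virus and allowed 2 h adsorption at 37 °C. Virus was then removed and serial compound dilutions were added. Cultures were incubated at 37 °C for 3 days, until CPE was complete in the untreated virus control. EC50 was the concentration giving 50% inhibition of virus-induced CPE, by visual score or by MTS formazan cell viability.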

Compound | inhibition
Cc1cccc(C(=O)N/N=C/c2ccccc2Cl)c1 | inactive
CCCCCCCCCCCCCCCCCC(=O)N/N=C/c1ccccc1Cl | inactive
C/C=C/C=C/C(=O)N/N=C/c1ccccc1Cl | inactive
CCCCCCCCCCCCCC(=O)N/N=C/c1ccccc1Cl | inactive
Cc1cccc(C(=O)N/N=C/c2ccccc2)c1 | inactive

System: Human alphaherpesvirus 1
Assay: Antiviral activity against acyclovir-resistant […] kinase-deficient HSV1 KOS infected in human HEL cells assessed as inhibition of virus-induced cytopathic effect after 3 days by MTS assay
Type: functional, organism-based
Conditions: not given
Method in brief: as §1

Compound | inhibition
Cc1cccc(C(=O)N/N=C/c2ccccc2Cl)c1 | inactive
CCCCCCCCCCCCCCCCCC(=O)N/N=C/c1ccccc1Cl | inactive
C/C=C/C=C/C(=O)N/N=C/c1ccccc1Cl | inactive
CCCCCCCCCCCCCC(=O)N/N=C/c1ccccc1Cl | inactive
Cc1cccc(C(=O)N/N=C/c2ccccc2)c1 | inactive

System: Human respirovirus 3
Assay: Antiviral activity against Parainfluenza 3 virus infected in african green monkey Vero cells assessed as inhibition of virus-induced cytopathic effect after 3 days by MTS assay
Type: functional, organism-based
Conditions: not given
Method in brief: as §1

Compound | inhibition
Cc1cccc(C(=O)N/N=C/c2ccccc2Cl)c1 | inactive
CCCCCCCCCCCCCCCCCC(=O)N/N=C/c1ccccc1Cl | inactive
C/C=C/C=C/C(=O)N/N=C/c1ccccc1Cl | inactive
CCCCCCCCCCCCCC(=O)N/N=C/c1ccccc1Cl | inactive
Cc1cccc(C(=O)N/N=C/c2ccccc2)c1 | inactive

System: Candida albicans
Assay: Antifungal activity against Candida albicans after 48 hrs by serial dilution method
Type: functional
Conditions: not given
Method in brief: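 Serial compound dilutions in Sabouraud dextrose broth (tube dilution), incubated 37 °C for 48 h. MIC was read as the lowest concentration with no growth.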

Compound | MFC [uM/ml]
Cc1cccc(C(=O)N/N=C/c2ccccc2Cl)c1 | >0.183
CCCCCCCCCCCCCCCCCC(=O)N/N=C/c1ccccc1Cl | >0.119
C/C=C/C=C/C(=O)N/N=C/c1ccccc1Cl | >0.201
CCCCCCCCCCCCCC(=O)N/N=C/c1ccccc1Cl | >0.137
Cc1cccc(C(=O)N/N=C/c2ccccc2)c1 | >0.21

System: Vaccinia virus
Assay: Antiviral activity against Vaccinia virus infected in human HEL cells assessed as inhibition of virus-induced cytopathic effect after 3 days by MTS assay
Type: functional, organism-based
Conditions: Orthopoxvirus vaccinia
Method in brief: as §1

Compound | inhibition
Cc1cccc(C(=O)N/N=C/c2ccccc2Cl)c1 | inactive
CCCCCCCCCCCCCCCCCC(=O)N/N=C/c1ccccc1Cl | inactive
C/C=C/C=C/C(=O)N/N=C/c1ccccc1Cl | inactive
CCCCCCCCCCCCCC(=O)N/N=C/c1ccccc1Cl | inactive
Cc1cccc(C(=O)N/N=C/c2ccccc2)c1 | inactive

System: Influenza A virus
Assay: Antiviral activity against influenza A virus H3N2 infected in MDCK cells assessed as inhibition of virus-induced cytopathic effect after 3 days by MTS assay
Type: functional, organism-based
Conditions: not given
Method in brief: as §1

Compound | inhibition
Cc1cccc(C(=O)N/N=C/c2ccccc2Cl)c1 | inactive
CCCCCCCCCCCCCCCCCC(=O)N/N=C/c1ccccc1Cl | inactive
C/C=C/C=C/C(=O)N/N=C/c1ccccc1Cl | inactive
CCCCCCCCCCCCCC(=O)N/N=C/c1ccccc1Cl | inactive
Cc1cccc(C(=O)N/N=C/c2ccccc2)c1 | inactive

System: Mammalian orthoreovirus 1
Assay: Antiviral activity against Reovirus 1 infected in african green monkey Vero cells assessed as inhibition of virus-induced cytopathic effect after 3 days by MTS assay
Type: functional, organism-based
Conditions: not given
Method in brief: as §1

Compound | inhibition
Cc1cccc(C(=O)N/N=C/c2ccccc2Cl)c1 | inactive
CCCCCCCCCCCCCCCCCC(=O)N/N=C/c1ccccc1Cl | inactive
C/C=C/C=C/C(=O)N/N=C/c1ccccc1Cl | inactive
CCCCCCCCCCCCCC(=O)N/N=C/c1ccccc1Cl | inactive
Cc1cccc(C(=O)N/N=C/c2ccccc2)c1 | inactive

System: Vesicular stomatitis virus
Assay: Antiviral activity against VSV infected in human HEL cells assessed as inhibition of virus-induced cytopathic effect after 3 days by MTS assay
Type: functional, organism-based
Conditions: not given
Method in brief: as §1

Compound | inhibition
Cc1cccc(C(=O)N/N=C/c2ccccc2Cl)c1 | inactive
CCCCCCCCCCCCCCCCCC(=O)N/N=C/c1ccccc1Cl | inactive
C/C=C/C=C/C(=O)N/N=C/c1ccccc1Cl | inactive
CCCCCCCCCCCCCC(=O)N/N=C/c1ccccc1Cl | inactive
Cc1cccc(C(=O)N/N=C/c2ccccc2)c1 | inactive

System: Escherichia coli
Assay: Antibacterial activity against Escherichia coli after 24 hrs by serial dilution method
Type: functional
Conditions: not given

Compound | MBC [uM/ml]
Cc1cccc(C(=O)N/N=C/c2ccccc2Cl)c1 | 0.045
CCCCCCCCCCCCCCCCCC(=O)N/N=C/c1ccccc1Cl | >0.119
C/C=C/C=C/C(=O)N/N=C/c1ccccc1Cl | 0.1
CCCCCCCCCCCCCC(=O)N/N=C/c1ccccc1Cl | 0.034
Cc1cccc(C(=O)N/N=C/c2ccccc2)c1 | >0.21

System: Felid alphaherpesvirus 1
Assay: Antiviral activity against Feline herpesvirus 1 infected in […] cells assessed as inhibition of virus-induced cytopathic effect after 3 days by MTS assay
Type: functional, organism-based
Conditions: not given
Method in brief: as §1

Compound | inhibition
Cc1cccc(C(=O)N/N=C/c2ccccc2Cl)c1 | inactive
CCCCCCCCCCCCCCCCCC(=O)N/N=C/c1ccccc1Cl | inactive
C/C=C/C=C/C(=O)N/N=C/c1ccccc1Cl | inactive
CCCCCCCCCCCCCC(=O)N/N=C/c1ccccc1Cl | inactive
Cc1cccc(C(=O)N/N=C/c2ccccc2)c1 | inactive

System: Punta Toro virus
Assay: Antiviral activity against Punta toro virus infected in african green monkey Vero cells assessed as inhibition of virus-induced cytopathic effect after 3 days by MTS assay
Type: functional, organism-based
Conditions: not given
Method in brief: as §1

Compound | inhibition
Cc1cccc(C(=O)N/N=C/c2ccccc2Cl)c1 | inactive
CCCCCCCCCCCCCCCCCC(=O)N/N=C/c1ccccc1Cl | inactive
C/C=C/C=C/C(=O)N/N=C/c1ccccc1Cl | inactive
CCCCCCCCCCCCCC(=O)N/N=C/c1ccccc1Cl | inactive
Cc1cccc(C(=O)N/N=C/c2ccccc2)c1 | inactive

System: Feline coronavirus
Assay: Antiviral activity against Feline caronavirus infected in […] cells assessed as inhibition of virus-induced cytopathic effect after 3 days by MTS assay
Type: functional, organism-based
Conditions: not given
Method in brief: as §1

Compound | inhibition
Cc1cccc(C(=O)N/N=C/c2ccccc2Cl)c1 | inactive
CCCCCCCCCCCCCCCCCC(=O)N/N=C/c1ccccc1Cl | inactive
C/C=C/C=C/C(=O)N/N=C/c1ccccc1Cl | inactive
CCCCCCCCCCCCCC(=O)N/N=C/c1ccccc1Cl | inactive
Cc1cccc(C(=O)N/N=C/c2ccccc2)c1 | inactive

System: Human alphaherpesvirus 2
Assay: Antiviral activity against Herpes simplex virus 2 G infected in human HEL cells assessed as inhibition of virus-induced cytopathic effect after 3 days by MTS assay
Type: functional, organism-based
Conditions: strain G
Method in brief: as §1

Compound | inhibition
Cc1cccc(C(=O)N/N=C/c2ccccc2Cl)c1 | inactive
CCCCCCCCCCCCCCCCCC(=O)N/N=C/c1ccccc1Cl | inactive
C/C=C/C=C/C(=O)N/N=C/c1ccccc1Cl | inactive
CCCCCCCCCCCCCC(=O)N/N=C/c1ccccc1Cl | inactive
Cc1cccc(C(=O)N/N=C/c2ccccc2)c1 | inactive

System: Influenza A virus
Assay: Antiviral activity against influenza A virus H1N1 infected in MDCK cells assessed as inhibition of virus-induced cytopathic effect after 3 days by MTS assay
Type: functional, organism-based
Conditions: not given
Method in brief: as §1

Compound | inhibition
Cc1cccc(C(=O)N/N=C/c2ccccc2Cl)c1 | inactive
CCCCCCCCCCCCCCCCCC(=O)N/N=C/c1ccccc1Cl | inactive
C/C=C/C=C/C(=O)N/N=C/c1ccccc1Cl | inactive
CCCCCCCCCCCCCC(=O)N/N=C/c1ccccc1Cl | inactive
Cc1cccc(C(=O)N/N=C/c2ccccc2)c1 | inactive

System: Coxsackievirus B4
Assay: Antiviral activity against Coxsackie virus B4 infected in african green monkey Vero cells assessed as inhibition of virus-induced cytopathic effect after 3 days by MTS assay
Type: functional, organism-based
Conditions: not given
Method in brief: as §1

Compound | inhibition
Cc1cccc(C(=O)N/N=C/c2ccccc2Cl)c1 | inactive
CCCCCCCCCCCCCCCCCC(=O)N/N=C/c1ccccc1Cl | inactive
C/C=C/C=C/C(=O)N/N=C/c1ccccc1Cl | inactive
CCCCCCCCCCCCCC(=O)N/N=C/c1ccccc1Cl | inactive
Cc1cccc(C(=O)N/N=C/c2ccccc2)c1 | inactive

System: Human alphaherpesvirus 1
Assay: Antiviral activity against Herpes simplex virus 1 KOS infected in human HEL cells assessed as inhibition of virus-induced cytopathic effect after 3 days by MTS assay
Type: functional, organism-based
Conditions: not given
Method in brief: as §1

Compound | inhibition
Cc1cccc(C(=O)N/N=C/c2ccccc2Cl)c1 | inactive
CCCCCCCCCCCCCCCCCC(=O)N/N=C/c1ccccc1Cl | inactive
C/C=C/C=C/C(=O)N/N=C/c1ccccc1Cl | inactive
CCCCCCCCCCCCCC(=O)N/N=C/c1ccccc1Cl | inactive
Cc1cccc(C(=O)N/N=C/c2ccccc2)c1 | inactive

System: Sindbis virus
Assay: Antiviral activity against Simbidis virus infected in african green monkey Vero cells assessed as inhibition of virus-induced cytopathic effect after 3 days by MTS assay
Type: functional, organism-based
Conditions: not given
Method in brief: as §1

Compound | inhibition
Cc1cccc(C(=O)N/N=C/c2ccccc2Cl)c1 | inactive
CCCCCCCCCCCCCCCCCC(=O)N/N=C/c1ccccc1Cl | inactive
C/C=C/C=C/C(=O)N/N=C/c1ccccc1Cl | inactive
CCCCCCCCCCCCCC(=O)N/N=C/c1ccccc1Cl | inactive
Cc1cccc(C(=O)N/N=C/c2ccccc2)c1 | inactive

System: Aspergillus niger
Assay: Antifungal activity against Aspergillus niger after 7 days by serial dilution method
Type: functional
Conditions: not given

Compound | -logMIC | MFC [uM/ml]
Cc1cccc(C(=O)N/N=C/c2ccccc2Cl)c1 | 1.51 | >0.183
CCCCCCCCCCCCCCCCCC(=O)N/N=C/c1ccccc1Cl | 1.29 | 0.059
C/C=C/C=C/C(=O)N/N=C/c1ccccc1Cl | 1.5 | >0.201
CCCCCCCCCCCCCC(=O)N/N=C/c1ccccc1Cl | 1.12 | >0.137
Cc1cccc(C(=O)N/N=C/c2ccccc2)c1 | 1.58 | >0.21

System: Staphylococcus aureus
Assay: Antibacterial activity against Staphylococcus aureus after 24 hrs by serial dilution method
Type: functional
Conditions: not given

Compound | MBC [uM/ml] | -logMIC
Cc1cccc(C(=O)N/N=C/c2ccccc2Cl)c1 | >0.183 | –
CCCCCCCCCCCCCCCCCC(=O)N/N=C/c1ccccc1Cl | >0.119 | 1.53
C/C=C/C=C/C(=O)N/N=C/c1ccccc1Cl | >0.201 | –
CCCCCCCCCCCCCC(=O)N/N=C/c1ccccc1Cl | >0.137 | –
Cc1cccc(C(=O)N/N=C/c2ccccc2)c1 | >0.21 | –

System: Bacillus subtilis
Assay: Antibacterial activity against Bacillus subtilis after 24 hrs by serial dilution method
Type: functional
Conditions: not given

Compound | MBC [uM/ml] | -logMIC
Cc1cccc(C(=O)N/N=C/c2ccccc2Cl)c1 | 0.045 | –
CCCCCCCCCCCCCCCCCC(=O)N/N=C/c1ccccc1Cl | 0.029 | 1.53
C/C=C/C=C/C(=O)N/N=C/c1ccccc1Cl | 0.05 | –
CCCCCCCCCCCCCC(=O)N/N=C/c1ccccc1Cl | >0.137 | –
Cc1cccc(C(=O)N/N=C/c2ccccc2)c1 | 0.052 | –
